# TDP2 absorb – TDP2 (human) inhibition, absorbance primary screen; inhibition, % at 12.8 µM; hit rate 0.34% among 370,000; O95551; recombinant TDP2, T5PNP hydrolysis, p-nitrophenol absorbance 415 nm;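 active means inhibition above the mean of all tested compounds plus 3 SD, set per campaign, cut at about 25% in these data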;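 further: 0% = DMSO with enzyme and 100% = buffer with substrate but no TDP2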
#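 Evaluation: % inhibition relative to enzyme-containing and enzyme-free wells. Material: recombinant human TDP2. Benchmarks: enzyme-free and DMSO wells. Timing: enzyme reaction with compound for 2 h at 37 °C. Compound dosing: 12.8 µM only. Measured by: p-Nitrophenol epi absorbance. Reagent: T5PNP substrate at 5 mM, a TopII-DNA adduct mimic. Replication: single well per compound.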
# LEDGF integ inh – blocks HIV-1 LEDGF/p75-dependent DNA integration | AID 743269 | TR-FRET IN-LEDGF/p75 DNA integration, Eu/Cy5 | inhibition, % at 3.7 µM | hit rate 0.64% among 370,000;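 active means inhibition above the screen-wide mean plus 3 SD, cut at about 13% in these data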;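 further: signal is the Cy5 over europium emission ratio at 671 and 618 nm; 0% = plate median of compound wells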
# UHRF1 MBD2 ctr – UHRF1 methyl-DNA binding inhibition; Q96T88; UHRF1 binding to methylated oligo, TR-FRET; inhibition, % at 4.4 µM; hit rate 0.75% among 370,000; in the data active means inhibition above about 21%;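 further: UHRF1 SRA domain binding a hemimethylated CpG hairpin DNA probe; 0% = median of test compound wells and 100% = reference inhibitor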
# MBD2 DNA inh – blocks human MBD2 binding to methylated DNA | Q9UBB5 | TR-FRET, MBD2 binding to methylated oligonucleotide | inhibition, % at 4.4 µM | hit rate 0.31% among 370,000 | AID 686964; in the data active means inhibition above about 13%
# Target sequence (Q9UBB5 whole entry, looked up): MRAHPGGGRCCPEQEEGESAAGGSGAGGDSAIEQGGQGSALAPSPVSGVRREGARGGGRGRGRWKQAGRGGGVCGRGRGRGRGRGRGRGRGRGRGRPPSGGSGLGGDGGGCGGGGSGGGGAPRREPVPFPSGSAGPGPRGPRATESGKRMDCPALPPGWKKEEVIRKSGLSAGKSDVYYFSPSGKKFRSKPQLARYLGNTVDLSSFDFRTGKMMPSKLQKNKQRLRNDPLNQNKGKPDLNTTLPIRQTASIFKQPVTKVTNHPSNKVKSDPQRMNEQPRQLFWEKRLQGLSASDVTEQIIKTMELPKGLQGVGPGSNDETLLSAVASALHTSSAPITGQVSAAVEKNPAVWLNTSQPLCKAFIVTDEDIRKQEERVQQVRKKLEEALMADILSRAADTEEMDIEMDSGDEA
# TDP2 inh conf – confirmation of human TDP2 inhibitors | shares compounds with TDP2 absorb | recombinant human TDP2, absorbance read-out | inhibition, % at 12.8 µM | hit rate 22% among 1,100 | AID 743263; in the data active means inhibition above about 25%;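 further: 0% = vehicle with enzyme and 100% = no enzyme buffer only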
# Starred values were filed as active, the others as inactive; . = no result given. Compounds with a hit are over-represented: about 1.6% of the library has one in this group of screens.
SMILES,TDP2 absorb,LEDGF integ inh,UHRF1 MBD2 ctr,MBD2 DNA inh,TDP2 inh conf
Cc1cccc(OCC(=O)Nc2ccc3oc(=O)ccc3c2)c1,-18,1,4,3,.
O=S(=O)(c1ccccc1)N1CCSC1c1ccco1 (stereo not drawn),0,-1,-2,-2,.
CC1(C)CC(=O)C=C(Nc2ccccc2NC(=O)c2cc(F)cc(F)c2)C1,-3,0,3,0,.
COc1ccc(OC)c(C(=O)COC(=O)c2ccc(C)o2)c1,29*,13,18,5,5
OC(c1ccccc1)(c1ccccc1)C1CCN(CCCOc2ccc(-c3ccc(F)cc3F)cc2)CC1,-2,-3,2,5,.
COC(=O)c1ccc(-c2ccc(C(c3c(C)[nH][nH]c3=O)c3c(C)[nH][nH]c3=O)o2)cc1,26*,10,17,2,25*
C=CCn1c(SCc2c(F)c(F)c(F)c(F)c2F)nc(O)cc1=O,43*,1,0,2,8
O=S1(=O)C=CCN1Cc1cn(Cc2cccc(C(F)(F)F)c2)nn1,-8,-3,6,5,.
Cc1ccc(Cl)cc1NC1=C/C(=N\S(=O)(=O)c2cccs2)c2ccccc2C1=O,23,10,-4,-4,.
Nc1ccc2c(c1)C(=O)C(=O)c1ccccc1-2,98*,-19,-15,5,87*
O=C(NC1C(=O)NNC1c1ccccc1)c1ccc(F)cc1 (stereo not drawn),26*,5,-3,-7,6
CCN(CC)CCN1C(=O)C(=O)/C(=C(/O)c2ccc(C)cc2)C1c1cccnc1 (stereo not drawn),32*,4,6,-5,6
CN1c2ccccc2C(C)(C)[C@]12C=Cc1cc(O)ccc1O2,4,2,-11,-2,.
CCCCn1nnnc1C1(C)CCC(=O)N1CCc1ccc(O)cc1 (stereo not drawn),5,0,3,7,.
CN1CCCC1CCSc1ncccc1-c1nc2ccccc2[nH]1 (stereo not drawn),-1,1,-5,3,.
c1ccc(CSc2nnc(-c3ccco3)n2Cc2ccco2)cc1,8,0,0,-4,.
CN1C(=O)[C@H]2[C@@H](/C=C/c3ccccc3)N3C(=O)CN(Cc4ccccc4)C(=O)[C@@]3(C)[C@H]2C1=O,3,-5,4,3,.
CC1(C)CNc2cc(N)ccc2S1,38*,13,-2,-10,0
Cc1cccc(C)c1-n1nnnc1C1(C)CCC(=O)N1CCCn1ccnc1 (stereo not drawn),16,4,-2,0,.
COc1ccc(CN2CCN(Cc3ccco3)CC2)c(OC)c1,27*,1,2,4,6
CCC[C@H]1[C@@H](OC(=O)NC2CCC2)CC[C@@]23CCCN2C(=O)CCC[C@@H]13,-2,-1,0,-2,.
CCCN1CCCCC(NC(=O)c2ccc3ccccc3c2)C1=O (stereo not drawn),-2,6,-2,0,.
CC(=O)Nc1ccc(S(=O)(=O)N2CCC(NC(=O)C(Cc3ccc(C)cc3)NC(C)=O)CC2)cc1 (stereo not drawn),9,0,-1,1,.
CN(C)c1ccc(C(=O)OCC(=O)NC2CCCCC2)cc1,-13,0,4,3,.
Cc1ccccc1CN1CCN(C(=O)c2ccco2)CC1,28*,1,-1,2,6
SMILES,TDP2 absorb,LEDGF integ inh,UHRF1 MBD2 ctr,MBD2 DNA inh,TDP2 inh conf
COc1ccc(CCn2c(N)c(C(=O)NCc3ccco3)c3nc4ccccc4nc32)cc1OC,25*,-3,-10,-7,26*
CC(C)C1Cc2[nH]c(=O)c(C(=O)O)cc2CO1 (stereo not drawn),29*,-1,-2,4,9
C#CCN1C(=O)[C@]2(NCCc3c2[nH]c2ccc(OC)cc32)c2cc(F)ccc21,5,2,1,-5,.
S=C(Nc1ccc(Cl)cc1)Nc1cccc2cnccc12,35*,4,15,-7,31*
CCOC(=O)c1sc(NC(=O)CNCc2ccccn2)c(C(=O)OCC)c1C,26*,0,4,3,0
Cc1cc(N2CCN(C(=O)Oc3ccc(-c4ccccc4)cn3)CC2)c2ccccc2n1,-11,7,5,-2,.
CCc1ccc2cc(F)cc(F)c2n1,45*,-3,1,-1,-9
Cc1nc2c3ccccc3nc(NNC(=O)CCC(=O)N3CCC(C)CC3)n2n1,29*,2,-2,2,7
Nc1ccc2nn(-c3ccccc3)nc2c1,27*,10,-1,3,13

# Source: PubChem BioAssay
